Rows were chosen to be rich in hits. Some 4.2% of all compounds tested hit in one or more screens of this group.
UPR XBP1 act = adaptive UPR (XBP1) activation. AID 463104. CHO-XBP1 luciferase reporter, IRE1-XBP1 UPR activation, luminescence; percent of tunicamycin response, DMSO as zero. activation, % at 20 µM. 330,000 compounds, 0.33% hits;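 active means versus positive control, 20 µM dose yields 30% or more activation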
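Material: CHO cell line with stable XBP1 luciferase reporter; buffer or medium: F12 medium containing 10% fetal bovine serum; compound: single point, 20 µM final compound, 1% DMSO; incubation: 6 h treatment, 37 °C; measured by: glow luminescence from Steady-Glo reagent; evaluation: activation, % of tunicamycin; control set: tunicamycin high, DMSO low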
CHOP UPR activ = activators of apoptotic arm of unfolded protein response (CHOP); CHO-CHOP luciferase reporter, UPR activation, luminescence; percent of tunicamycin response over DMSO baseline; 330,000 compounds, 0.34% hits; activation, % at 10 µM;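 active means at 10 µM dose, activation of 40% or more, normalized to positive control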
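measured by = luciferase luminescence | assay system = CHO-CHOP cells, stable luciferase reporter of PERK-eIF2a-CHOP signalling | amount = 500 reporter cells seeded per well | timing = 6 h compound exposure at 37 °C after overnight seeding | controls = positive tunicamycin 10 µg/mL, negative DMSO alone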
Hep lipid drop = modulators of hepatic lipid droplet formation; AML12 mouse hepatocytes, oleate lipid droplets, BODIPY imaging; inhibition, % at 6.5 µM; 240,000 compounds, 0.4% hits;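 active means lipid droplet intensity inhibited by at least 50%, with more than 500 cells counted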
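System: AML12 hepatocytes (mouse). Probe or stimulus: oleic acid at 100 µM to induce lipid droplet formation. Times: overnight treatment with compound plus oleate. Detection: Image-based BODIPY and DAPI two-channel analysis. Evaluation: percent inhibition of filter-corrected integrated lipid droplet intensity per well.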
ANO1 block = blocks the mouse calcium-activated chloride channel TMEM16A | 310,000 compounds, 1.2% hits | normalized B-score (activity score, 25-100; higher = stronger inhibition) at 10 µM | Q8BHY3 | HEK293 TMEM16A/YFP iodide influx fluorescence, ionomycin;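 active means ratio plate-corrected score three or more library SD toward inhibition, starting fluorescence score within five deviations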;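 further: score derived from kinetic fluorescence span divided by baseline fluorescence per well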
CHOP inhibitor = inhibitors of CHOP induction in ER stress response | CHO-K1 CHOP-promoter luciferase, tunicamycin-induced, 15-18 h | inhibition, % at 10 µM | 220,000 compounds, 3.8% hits;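 active means compounds that reduced the stress-induced luciferase reporter signal by more than about 70% of percent inhibition, limit read from the data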
ANO1 activ = mouse TMEM16A channel activation, primary screen; Q8BHY3; HEK293 TMEM16A/YFP-H148Q/I152L, iodide quench fluorescence; active compounds read low; B-score at 10 µM; 340,000 compounds, 0.3% hits; AID 623877;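 active means fluorescence-ratio B-score plate-corrected deviation score at least 3 library SD below zero, with starting fluorescence score within 5 deviations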;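 further: channel opened by trigger with iodide after compound preincubation; score built on the fluorescence ratio of max minus min over baseline; more negative score means more quench and so TMEM16A activation or potentiation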
Of the large screens only hits and unclear results are named; the others gave an inactive call.

O=C(COC(=O)c1ccccc1O)NC12CC3CC(CC(C3)C1)C2	none (no result: Hep lipid drop, ANO1 block, CHOP inhibitor)
Oc1ccc(Br)cc1-c1cc(-c2ccco2)[nH]n1	CHOP inhibitor 80
COc1ccc(-c2n[nH]c(C)c2-c2ccc(Cl)cc2)c(O)c1	CHOP inhibitor 93 (no result: Hep lipid drop)
O=C(Nc1ccc(C(=O)N2CCOCC2)cc1)c1cc(-c2cccnc2)nc2ccc(Br)cc12	none (no result: Hep lipid drop)
O=C(CSc1ccc(Cl)cc1)Nc1cccc(-c2nnc(-c3ccco3)o2)c1	none
COc1cc(-c2nnc(-c3cc(-c4ccccc4)nc4ccccc34)o2)cc(OC)c1OC	none (no result: UPR XBP1 act, CHOP UPR activ, Hep lipid drop, ANO1 block, CHOP inhibitor)
C=CCOC(=O)C1=C[C@H](c2coc3ccccc3c2=O)C[C@H](OCCCCO)O1	none (no result: Hep lipid drop, CHOP inhibitor)
CCCN1CCN(CC(O)COC(c2ccc(OC)cc2)c2ccc(OC)cc2)CC1 (centres undefined)	none (no result: UPR XBP1 act, CHOP UPR activ, CHOP inhibitor)
O=C(CSc1nc(-c2ccco2)cc(C(F)(F)F)n1)NCCc1ccccc1	none
C=CCONC(=O)c1cc(OCC(F)(F)F)ccc1OCC(F)(F)F	CHOP inhibitor 71 (no result: Hep lipid drop)
CC1CCN(S(=O)(=O)c2cc(F)ccc2CN2C(=O)c3cccnc3C2=O)CC1	none (no result: CHOP inhibitor)
CC(C)c1ccc(S(=O)(=O)c2cc3cc(Br)ccc3oc2=O)cc1	CHOP inhibitor 89
CCOc1ccc(NC2c3ccccc3C(=O)N2Cc2ccco2)cc1 (centres undefined)	CHOP inhibitor 72.6
Cn1c(=O)[nH]c(=O)c2c1nc(N1CCC(Cc3ccccc3)CC1)n2Cc1ccccc1	CHOP inhibitor 88.1 (no result: Hep lipid drop)
COc1cc(-c2nc(-c3ccc4c(c3)-c3ccccc3S4(=O)=O)c(-c3ccccc3)[nH]2)cc(OC)c1O	CHOP inhibitor 91.6
CCOc1ccc(C(C)=O)cc1CN1C(=O)C(=O)N(CC)C1=O	none
O=C(COc1ncnc2ccccc12)Nc1cc([N+](=O)[O-])ccc1F	none
CC1(C)CC(=O)C(C=NCC2CCNCC2)=C(O)C1	CHOP inhibitor 72
N#Cc1cn(CCOc2ccc(F)cc2)c2ccccc12	none
Cc1ccc2nc(-c3ccc(NS(C)(=O)=O)cc3)cc(-c3ccccc3)c2c1	CHOP inhibitor 78 (no result: Hep lipid drop)
CN(C)c1ccc(-n2cccc2/C=C/[N+](=O)[O-])cc1	CHOP inhibitor 92
O=[N+]([O-])c1ccc(Oc2ccc(S(=O)(=O)N3CCCCC3)cc2)cc1	ANO1 block 25
COC(=O)c1cc(C(=O)c2ccc(Cl)cc2Cl)cn1C	CHOP inhibitor 72 (no result: Hep lipid drop)
O=C(NCCCn1cccn1)C1CCC(=O)N(CCc2ccccc2)C1 (centres undefined)	none (no result: CHOP inhibitor)
O=S(=O)(NCCN1CCOCC1)c1cc(Cl)ccc1Cl	none (no result: CHOP inhibitor)
COc1ccc(/C=C\C(=O)c2c(O)ccc3c(C)cc(=O)oc23)cc1OC	CHOP inhibitor 73.3
FC(F)(F)c1nc(Oc2ccccc2)c2ccccc2n1	CHOP inhibitor 83.1
CCOC(=O)CNc1nc(C(C)(C)C)nc2c1nnn2Cc1ccccc1Cl	CHOP inhibitor 81 (no result: Hep lipid drop)
O=[N+]([O-])c1cccc2c(Br)[nH]nc12	none (no result: UPR XBP1 act, CHOP UPR activ, Hep lipid drop, ANO1 block, ANO1 activ)
COc1ccc(NC(=O)COC(=O)CNC(=O)C2CCCCC2)cc1OC	none (no result: Hep lipid drop, ANO1 block, CHOP inhibitor)
Cc1c(NS(=O)(=O)c2cc(C(=O)NC(C)c3ccccc3)ccc2Cl)c(=O)n(-c2ccccc2)n1C (centres undefined)	none (no result: Hep lipid drop, ANO1 block, CHOP inhibitor)
Cc1ccc(N(C(=O)Nc2ccccc2)C2=NCCC2)cc1	none
COc1ccc(C(=O)C2CCCN(C/C=C/c3ccccc3OC)C2)c(OC)c1 (centres undefined)	ANO1 activ -5.09
COc1cc(CNc2ccc(O)cc2)cc(Br)c1OCc1ccccc1F	CHOP inhibitor 87
CCCCCc1ccc(OCCCC[n+]2ccccc2)c(CCCCC)c1	none
COc1ccc(/C=N/Nc2nccnc2Cl)cc1	CHOP inhibitor 72
Cc1cc(SCC(=O)N/N=C/c2ccc(O)cc2O)nc2ccccc12	none (no result: CHOP inhibitor)
COc1cc(/C=C(\C#N)c2ccccn2)ccc1OCC(=O)Nc1c(Cl)cccc1Cl	none (no result: UPR XBP1 act, CHOP UPR activ)
O=CNC(n1cnc2c(N3CCOCC3)ncnc21)C(Cl)(Cl)Cl (centres undefined)	ANO1 activ -7.18
COc1cc(/C=N/NC(=O)C(=O)NCC2CCCO2)cc(Cl)c1O (centres undefined)	none
CN(Cc1ccccc1)Cc1nc2scc(-c3ccccc3)c2c(=O)[nH]1	none
CCc1cc2c(=O)oc(-c3ccc(Br)cc3)nc2s1	none (no result: ANO1 block, CHOP inhibitor)
COc1cc(/C=C(\C#N)C(=O)Nc2cc(C(F)(F)F)ccc2Cl)ccc1OCC(=O)Nc1cccc(C(F)(F)F)c1	CHOP inhibitor 74
Cc1cccc(NC(=O)Nc2ccc(C#N)cc2)n1	CHOP inhibitor 77
Cn1cc(C(=O)C(=O)N2CCc3ccccc32)c2ccccc21	none (no result: CHOP inhibitor)
COc1ccc(C2C(C#N)=C(N)Oc3c2sc2nc(C)cc(C)c32)cc1 (centres undefined)	ANO1 activ -7.1
CN1C(=O)N(C)C2(c3ccccc3)Nn3c(s/c(=C/c4ccccc4F)c3=O)=NC12c1ccccc1 (centres undefined)	CHOP inhibitor 71.5 (no result: ANO1 activ)
CC1(C)CNc2cc([N+](=O)[O-])ccc2S1	CHOP inhibitor 85.0
CCc1oc2ccccc2c1C(=O)c1cc(Br)c(O)c(Br)c1	ANO1 block 100
CC1C(=O)CC(c2ccccc2)N(C)C1c1ccccc1 (centres undefined)	CHOP inhibitor 79 (no result: Hep lipid drop)
Cc1ccc(S(=O)(=O)N2CCC(=O)N(C(COCc3cccc(Cl)c3)Cc3ccccc3)CC2)cc1 (centres undefined)	ANO1 activ -11
COc1cc(C(=O)OCC(=O)N2CCC(Cc3ccccc3)CC2)cc(OC)c1OC	none (no result: Hep lipid drop, CHOP inhibitor)
Cc1ccc(C(C)C)c(OCC(=O)NCC(c2cccs2)N2CCOCC2)c1 (centres undefined)	ANO1 block 100 (no result: Hep lipid drop, CHOP inhibitor)
CCCn1ncc(CN2CCC(n3nccc3NC(=O)CCc3ccccc3)CC2)c1C	none (no result: CHOP inhibitor)
Cc1cc(=O)[nH]c(SCc2cccc3ccccc23)n1	none (no result: Hep lipid drop, CHOP inhibitor)
CCn1c(O)c(N=Nc2ccc3ccccc3n2)c2ccccc21	none
CS(=O)(=O)NNC(=O)CN1C(=O)C2C3C=CC(C3)C2C1=O (centres undefined)	none
Cc1ccc(NC(=O)NC2(C(=O)NCc3ccccc3)CCCCC2)cc1	none
CCOC(=O)c1c(NC(=O)COC(=O)Cn2c(C)nc3ccccc32)sc2c1CCCC2	CHOP inhibitor 74
CCN1CCN(C(=O)C(Cc2ccccc2)NC(=O)c2ccc(Cl)c(S(=O)(=O)N(C)C)c2)CC1 (centres undefined)	ANO1 activ -46 (no result: Hep lipid drop, ANO1 block, CHOP inhibitor)
Cc1ccc([C@H]2C(C(=O)O)=CC[C@@H](c3ccc(C)cc3)N2S(=O)(=O)c2ccc(C)cc2)cc1	none (no result: Hep lipid drop, ANO1 block, CHOP inhibitor, ANO1 activ)
O=C(NNC(=O)c1cc(OCC(F)(F)F)ccc1OCC(F)(F)F)c1ccc(Cl)c(Cl)c1	CHOP inhibitor 82
